{"source": "ChEMBL document CHEMBL4334439", "about": "“Discovery, Optimization, and Target Identification of Novel Potent Broad-Spectrum Antiviral Inhibitors” (J Med Chem, 2019)", "key": {"[1]": {"tested_on": "Hepatitis C virus", "test": "Antiviral activity against EGFP-fused HCV JFH-1 harboring K78E/E2-G451R/NS3-M260K/NS5A-T462I mutant infected in human Huh7.5.1 cells assessed as reduction in viral RNA level after 2 days by qRT-PCR analysis", "format": "functional, organism-based", "procedure,_shortened": "(§1)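 Huh7.5.1 cells at 1×10^4/well, grown overnight at 37 °C. HCVcc was mixed with serially diluted compound (top 30 or 6 μM), given alone or with the named drug, and added to the cells. Viral RNA was read by qRT-PCR after 2 days. EC50 is the concentration giving 50% RNA reduction.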"}, "[2]": {"test": "Cytotoxicity against human Huh7.5.1 cells assessed as decrease in cell viability after 48 hrs by WST1 assay", "format": "cell-based", "procedure,_shortened": "(§2)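 Cells seeded at 1 × 10^4 per well and cultured overnight at 37 °C, then incubated 48 h with serially diluted compounds. Viability read with WST-1 reagent as absorbance at OD450/OD630.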"}, "[3]": {"tested_on": "Hepatitis C virus", "test": "Antiviral activity against EGFP-fused HCV JFH-1 harboring K78E/E2-G451R/NS3-M260K/NS5A-T462I mutation infected in human Huh7.5.1 cells assessed as reduction in viral RNA level after 2 days in presence of daclatasvir by qRT-PCR analysis", "format": "functional, organism-based", "settings": "Hepacivirus hominis", "procedure,_shortened": "as §1"}, "[4]": {"tested_on": "Hepatitis C virus", "test": "Antiviral activity against EGFP-fused HCV JFH-1 harboring K78E/E2-G451R/NS3-M260K/NS5A-T462I mutation infected in human Huh7.5.1 cells assessed as combination index after 2 days in presence of boceprevir by qRT-PCR analysis", "format": "functional, Hepacivirus hominis", "procedure,_shortened": "(§3)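 In HCVcc-infected Huh7.5.1 cells (1×10^4/well, overnight, 37 °C), compound was given at various concentrations alone or with the named approved antiviral. After 2 days HCV RNA was quantified by qRT-PCR to derive the combination index.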"}, "[5]": {"tested_on": "Hepatitis C virus", "test": "Antiviral activity against EGFP-fused HCV JFH-1 harboring K78E/E2-G451R/NS3-M260K/NS5A-T462I mutation infected in human Huh7.5.1 cells assessed as combination index after 2 days in presence of sofosbuvir by qRT-PCR analysis", "format": "functional, Hepacivirus hominis", "procedure,_shortened": "as §3"}, "[6]": {"tested_on": "Huh7.5.1", "test": "Cytotoxicity against human Huh7.5.1 cells infected with DENV assessed as decrease in cell viability after 48 hrs by WST1 assay", "format": "cell-based", "settings": "Huh-7.5.1, 48 h", "procedure,_shortened": "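Cells at 1×10^4/well, cultured overnight at 37 °C, were incubated 48 h with serially diluted compound. Viability was read by WST-1 absorbance (OD450/OD630).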"}, "[7]": {"tested_on": "Severe fever with thrombocytopenia syndrome virus", "test": "Antiviral activity against SFTSV infected in African green monkey Vero cells assessed as reduction in viral titre measured at 4 days post infection", "format": "functional", "settings": "96 h"}, "[8]": {"test": "Cytotoxicity against human RD cells infected with EV71 assessed as decrease in cell viability after 48 hrs by WST1 assay", "format": "cell-based", "procedure,_shortened": "as §2"}, "[9]": {"test": "Selectivity index, ratio of CC50 for African green monkey Vero cells to EC50 for SFTSV infected in African green monkey Vero cells", "format": "toxicity", "settings": "read-out: Ratio CC50/EC50", "procedure,_shortened": "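Vero cells infected with SFTSV at MOI 0.01; virus titre measured 4 days after infection. The cytotoxicity arm used 1×10^4 cells/well with 48 h of serially diluted compound, then a WST-1 absorbance read (OD450/OD630) for CC50. SI is CC50/EC50.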"}, "[10]": {"species_on_record": "Homo sapiens", "test": "Binding affinity to C-terminal 6-His tagged recombinant human DHODH N-terminal domain delta29 mutant expressed in Escherichia coli BL21(DE3) assessed as reduction in pronase-mediated protein degradation incubated for 1 hr followed by pronase addition and measured after 15 mins by SDS-PAGE based Western blot analysis", "procedure,_shortened": "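DARTS used Δ29 human DHODH with a C-terminal His6 tag, expressed in E. coli BL21(DE3) and purified on HisTrap then Superdex200. Protein at 20 μg/ml in TNC buffer (50 mM Tris pH 8.0, 50 mM NaCl, 10 mM CaCl2) was incubated 1 h at RT with compound or DMSO. Pronase followed, 15 min at 37 °C; protease-inhibitor quench; anti-DHODH western blot.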"}, "[11]": {"tested_on": "Hepatitis C virus", "test": "Antiviral activity against HCV infected in human Huh7.5.1 cells assessed as decrease in viral infection", "format": "functional, organism-based, Hepacivirus hominis", "settings": "Huh-7.5.1"}, "[12]": {"target": "T1, Ribose-phosphate pyrophosphokinase 1 (Homo sapiens) (UniProt P60891)", "T1 sequence (whole entry)": "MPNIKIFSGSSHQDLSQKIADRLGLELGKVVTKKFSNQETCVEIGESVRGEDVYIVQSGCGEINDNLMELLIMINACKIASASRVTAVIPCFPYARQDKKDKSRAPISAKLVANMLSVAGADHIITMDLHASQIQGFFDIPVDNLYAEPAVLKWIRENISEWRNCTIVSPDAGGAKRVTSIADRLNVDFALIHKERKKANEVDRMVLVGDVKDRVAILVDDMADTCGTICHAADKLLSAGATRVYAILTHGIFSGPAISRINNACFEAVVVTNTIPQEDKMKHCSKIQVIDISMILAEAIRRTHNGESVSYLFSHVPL", "test": "Binding affinity to PRPS1 (unknown origin)"}}, "note": "The source made the active and inactive calls. The rule behind the calls is not given here.", "data": [{"molecule": "CCN(CC)c1ccc(Oc2ccc(-c3[nH]c4cccc(F)c4c(=O)c3C)cc2F)cc1", "values": [{"measurement": "Activity", "setting": "[1]; Hepacivirus hominis", "result": "Dose-dependent effect"}, {"measurement": "EC50", "setting": "[1]; JFH-1, Huh-7.5.1, 48 h", "result": "5 to 7", "unit": "nM"}, {"measurement": "CC50 at 48 h", "setting": "[2]", "result": "> 2500", "unit": "nM"}, {"measurement": "Activity", "setting": "[3]", "result": "Dose-dependent effect"}, {"measurement": "CI", "setting": "[4]", "result": ">50"}, {"measurement": "CI", "setting": "[5]", "result": ">50"}, {"measurement": "EC50", "setting": "[6]", "result": "> 2500", "unit": "nM"}, {"measurement": "EC50", "setting": "[7]", "result": 300, "unit": "nM"}, {"measurement": "CC50 at 48 h", "setting": "[8]", "result": "> 2500", "unit": "nM"}, {"measurement": "selectivity ratio", "setting": "[9]", "result": "> 8"}, {"measurement": "Activity", "setting": "[10]", "result": "Dose-dependent effect"}, {"measurement": "EC50", "setting": "[11]", "result": 15, "unit": "nM"}, {"measurement": "Activity", "setting": "[12]", "result": "inactive"}]}]}
